# Laboratory results taken from ChEMBL document CHEMBL5357066, “Development of Novel Membrane Disrupting Lipoguanidine Compounds Sensitizing Gram-Negative Bacteria to Antibiotics” (ACS Med Chem Lett, 2024).
# What was measured:
# Pseudomonas aeruginosa [1] = assay: Antibacterial activity against Pseudomonas aeruginosa NCTC 13437 assessed as bacterial growth inhibition incubated for overnight by microbroth dilution method; type: functional
# Summary of the method: (§1)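 Broth microdilution in Tryptic Soy Broth. DMSO stocks were diluted in TSB as 2-fold series. Overnight TSB cultures were back-diluted to OD 0.01 and mixed 1:1 with compound. Incubation was overnight at 37 °C. MIC was the lowest concentration without visible growth (<0.1 OD600). DMSO vehicle was checked at equivalent concentrations.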
# Staphylococcus aureus [2] = assay: Antibacterial activity against methicillin sensitive Staphylococcus aureus ATCC 9144 assessed as bacterial growth inhibition incubated for overnight by microbroth dilution method; type: functional
# Summary of the method: (§2)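 Microbroth dilution in Tryptic Soy Broth. DMSO stocks were diluted in TSB as 2-fold series. Overnight TSB cultures were back-diluted to OD 0.01 and mixed 1:1 with compound. Incubation was overnight at 37 °C. MIC is the lowest concentration with no visible growth (<0.1 OD600). DMSO at equivalent concentrations was checked.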
# Staphylococcus aureus [3] = assay: Antibacterial activity against methicillin resistant Staphylococcus aureus NCTC 13616 assessed as bacterial growth inhibition incubated for overnight by microbroth dilution method; type: functional; summary of the method: as §2
# Staphylococcus aureus [4] = assay: Antibacterial activity against methicillin resistant Staphylococcus aureus USA 300 assessed as bacterial growth inhibition incubated for overnight by microbroth dilution method; type: functional; summary of the method: as §2
# Enterococcus faecalis [5] = assay: Antibacterial activity against vancomycin resistant Enterococcus faecalis NCTC 12201 assessed as bacterial growth inhibition incubated for overnight by microbroth dilution method; type: functional; summary of the method: as §2
# Enterococcus faecium = assay: Antibacterial activity against vancomycin resistant Enterococcus faecium NCTC 12204 assessed as bacterial growth inhibition incubated for overnight by microbroth dilution method; type: functional; summary of the method: as §2
# Acinetobacter baumannii [6] = assay: Antibacterial activity against Acinetobacter baumannii AYE assessed as bacterial growth inhibition incubated for overnight by microbroth dilution method; type: functional; summary of the method: as §1
# Acinetobacter baumannii [7] = assay: Antibacterial activity against Acinetobacter baumannii ATCC 17978 assessed as bacterial growth inhibition incubated for overnight by microbroth dilution method; type: functional; summary of the method: as §1
# Pseudomonas aeruginosa [8] = assay: Antibacterial activity against Pseudomonas aeruginosa PAO1 assessed as bacterial growth inhibition incubated for overnight by microbroth dilution method; type: functional; summary of the method: as §1
# Escherichia coli [9] = assay: Antibacterial activity against Escherichia coli NCTC 12923 assessed as bacterial growth inhibition incubated for overnight by microbroth dilution method; type: functional; summary of the method: as §1
# Klebsiella pneumoniae [10] = assay: Synergistic antibacterial activity against Klebsiella pneumoniae NCTC 13368 assessed as rifampicin MIC at <=0.25 times MIC incubated for overnight by microbroth dilution checkerboard assay; type: functional
# Summary of the method: (§3)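 Checkerboard microdilution under MIC conditions (TSB, overnight, 37 °C). Two-fold series of each agent were combined on one plate before bacteria were added, and single-agent MICs were measured on the same plate. FIC = sum of combination MIC/alone MIC for each agent, taken from the most synergistic well. Three independent repeats, mean ± SD. ≤0.5 was taken as strong synergy and 0.5–<1 as weak.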
# Klebsiella pneumoniae [11] = assay: Synergistic antibacterial activity against […] Klebsiella pneumoniae M6 assessed as rifampicin MIC at <=0.25 times MIC incubated for overnight by microbroth dilution checkerboard assay; type: functional
# Summary of the method: (§4)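 Checkerboard run under the MIC conditions (TSB, overnight, 37 °C). Antibiotic and lipoguanidine 2-fold series were combined on one plate before bacteria were added. Growth/no-growth was scored as for the MIC (<0.1 OD600). Single-agent MICs were measured on the same plates. Three independent repeats were done.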
# Acinetobacter baumannii [12] = assay: Synergistic antibacterial activity against Acinetobacter baumannii AYE assessed as rifampicin MIC at <=0.25 times MIC incubated for overnight by microbroth dilution checkerboard assay; type: functional; summary of the method: as §3
# Acinetobacter baumannii [13] = assay: Synergistic antibacterial activity against Acinetobacter baumannii ATCC 17978 assessed as rifampicin MIC at <=0.25 times MIC incubated for overnight by microbroth dilution checkerboard assay; type: functional; summary of the method: as §3
# Pseudomonas aeruginosa [14] = assay: Synergistic antibacterial activity against Pseudomonas aeruginosa PAO1 assessed as rifampicin MIC at <=0.25 times MIC incubated for overnight by microbroth dilution checkerboard assay; type: functional
# Summary of the method: (§5)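 Checkerboard microdilution in Tryptic Soy Broth, run like the MIC assay. Overnight TSB cultures were back-diluted to OD 0.01 and added 1:1 to the combined two-fold series of both agents, then incubated overnight at 37 °C. Growth/no-growth was called at <0.1 OD600. MICs alone were read on the same plates. FIC index came from the most synergistic well; three independent repeats, mean ± SD.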
# Pseudomonas aeruginosa [15] = assay: Synergistic antibacterial activity against Pseudomonas aeruginosa NCTC 13437 assessed as rifampicin MIC at <=0.25 times MIC incubated for overnight by microbroth dilution checkerboard assay; type: functional; summary of the method: as §5
# Escherichia coli [16] = assay: Synergistic antibacterial activity against Escherichia coli NCTC 12923 assessed as rifampicin MIC at <=0.25 times MIC incubated for overnight by microbroth dilution checkerboard assay; type: functional; summary of the method: as §3
# Staphylococcus aureus [17] = assay: Antibacterial activity against methicillin sensitive Staphylococcus aureus 1199B assessed as bacterial growth inhibition incubated for overnight by microbroth dilution method; type: functional; summary of the method: as §2
# Klebsiella pneumoniae [18] = assay: Synergistic antibacterial activity against Klebsiella pneumoniae NCTC 13368 assessed as bacterial growth inhibition incubated for overnight in presence of PBMN by microbroth dilution method relative to control; type: functional
# Summary of the method: (§6)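 Adapted broth microdilution in TSB. The test compound was in a 2-fold dilution series, with PMBN added at a fixed 30 µg/mL. Bacteria at OD 0.02 were added, and plates were incubated overnight at 37 °C. Growth/no growth was read as for the MIC (<0.1 OD600).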
# Klebsiella pneumoniae [19] = assay: Synergistic antibacterial activity against Klebsiella pneumoniae M6 assessed as bacterial growth inhibition incubated for overnight in presence of PBMN by microbroth dilution method relative to control; type: functional; summary of the method: as §6
# Acinetobacter baumannii [20] = assay: Synergistic antibacterial activity against Acinetobacter baumannii AYE assessed as bacterial growth inhibition incubated for overnight in presence of PBMN by microbroth dilution method relative to control; type: functional; summary of the method: as §6
# Acinetobacter baumannii [21] = assay: Synergistic antibacterial activity against Acinetobacter baumannii ATCC 17978 assessed as bacterial growth inhibition incubated for overnight in presence of PBMN by microbroth dilution method relative to control; type: functional; summary of the method: as §6
# Pseudomonas aeruginosa [22] = assay: Synergistic antibacterial activity against Pseudomonas aeruginosa PAO1 assessed as bacterial growth inhibition incubated for overnight in presence of […] by microbroth dilution method relative to control; type: functional
# Summary of the method: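 Fixed-concentration combination MIC in TSB. The first agent was set in a two-fold dilution series (100 µL/well), then 50 µL/well of the second agent at a fixed concentration was added; PMBN was fixed at 30 µg/mL. Bacteria at OD 0.02 (50 µL) went into 150 µL of compounds, overnight at 37 °C. MIC was the lowest concentration without visible growth (<0.1 OD600).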
# Pseudomonas aeruginosa [23] = assay: Synergistic antibacterial activity against Pseudomonas aeruginosa NCTC 13437 assessed as bacterial growth inhibition incubated for overnight in presence of PBMN by microbroth dilution method relative to control; type: functional; summary of the method: as §6
# Escherichia coli [24] = assay: Synergistic antibacterial activity against Escherichia coli NCTC 12923 assessed as bacterial growth inhibition incubated for overnight in presence of PBMN by microbroth dilution method relative to control; type: functional; summary of the method: as §6
# Klebsiella pneumoniae [25] = assay: Synergistic antibacterial activity against Klebsiella pneumoniae NCTC 13368 assessed as fold change in rifampicin MIC at <=0.25 times MIC incubated for overnight by microbroth dilution checkerboard assay relative to rifampicin alone; type: functional; summary of the method: as §4
# Acinetobacter baumannii [26] = assay: Synergistic antibacterial activity against Acinetobacter baumannii AYE assessed as fold change in rifampicin MIC at <=0.25 times MIC incubated for overnight by microbroth dilution checkerboard assay relative to rifampicin alone; type: functional; summary of the method: as §3
# Acinetobacter baumannii [27] = assay: Synergistic antibacterial activity against Acinetobacter baumannii ATCC 17978 assessed as fold change in rifampicin MIC at <=0.25 times MIC incubated for overnight by microbroth dilution checkerboard assay relative to rifampicin alone; type: functional; summary of the method: as §3
# Pseudomonas aeruginosa [28] = assay: Synergistic antibacterial activity against Pseudomonas aeruginosa PAO1 assessed as fold change in rifampicin MIC at <=0.25 times MIC incubated for overnight by microbroth dilution checkerboard assay relative to rifampicin alone; type: functional; summary of the method: as §5
# Pseudomonas aeruginosa [29] = assay: Synergistic antibacterial activity against Pseudomonas aeruginosa NCTC 13437 assessed as fold change in rifampicin MIC at <=0.25 times MIC incubated for overnight by microbroth dilution checkerboard assay relative to rifampicin alone; type: functional; summary of the method: as §5
# Escherichia coli [30] = assay: Synergistic antibacterial activity against Escherichia coli NCTC 12923 assessed as fold change in rifampicin MIC at <=0.25 times MIC incubated for overnight by microbroth dilution checkerboard assay relative to rifampicin alone; type: functional; summary of the method: as §3
# Klebsiella pneumoniae [31] = assay: Antibacterial activity against Klebsiella pneumoniae M6 assessed as bacterial growth inhibition incubated for overnight by microbroth dilution method
# Klebsiella pneumoniae [32] = assay: Antibacterial activity against ESBL Klebsiella pneumoniae NCTC 13368 assessed as bacterial growth inhibition incubated for overnight by microbroth dilution method
# Enterococcus faecalis [33] = assay: Antibacterial activity against vancomycin sensitive Enterococcus faecalis NCTC 775 assessed as bacterial growth inhibition incubated for overnight by microbroth dilution method
# Erythrocyte = assay: Hemolytic activity in human Red blood cells at 512 microg/ml measured after 1 hrs by absorbance based assay; type: toxicity, cell-based; conditions: dose 512 µg/ml
# Summary of the method: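 Titrations in PBS were incubated with freshly collected human red blood cells for 1 h at 37 °C. Controls were 0.1% Triton-X-100 (full lysis) and PBS alone (no lysis). After centrifugation, supernatant OD550 was read. % haemolysis = (AP−AB)/(AC−AB)×100. Data are means and standard error of three biological replicates.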
SMILES,MIC (Pseudomonas aeruginosa [1]) [µg/mL],MIC (Staphylococcus aureus [2]) [µg/mL],MIC (Staphylococcus aureus [3]) [µg/mL],MIC (Staphylococcus aureus [4]) [µg/mL],MIC (Enterococcus faecalis [5]) [µg/mL],MIC (Enterococcus faecium) [µg/mL],MIC (Acinetobacter baumannii [6]) [µg/mL],MIC (Acinetobacter baumannii [7]) [µg/mL],MIC (Pseudomonas aeruginosa [8]) [µg/mL],MIC (Escherichia coli [9]) [µg/mL],MIC (Klebsiella pneumoniae [10]) [µg/mL],MIC (Klebsiella pneumoniae [11]) [µg/mL],MIC (Acinetobacter baumannii [12]) [µg/mL],MIC (Acinetobacter baumannii [13]) [µg/mL],MIC (Pseudomonas aeruginosa [14]) [µg/mL],MIC (Pseudomonas aeruginosa [15]) [µg/mL],MIC (Staphylococcus aureus [17]) [µg/mL],fold change (FC) (Klebsiella pneumoniae [25]),fold change (FC) (Acinetobacter baumannii [26]),fold change (FC) (Acinetobacter baumannii [27]),other results
CCCCC/C=C\C/C=C\CCCCCCCCNC(=N)NCCCCCCCCNC(=N)N,> 128,2,4,2,4,2,16,4,> 128,8,8,0.5,1,1,16,16,2,>=4,>=4,>=4,MIC (Escherichia coli [16]): 8 µg/mL; inhibition (INH) (Klebsiella pneumoniae [18]): <20%; inhibition (INH) (Klebsiella pneumoniae [19]): <20%; inhibition (INH) (Acinetobacter baumannii [20]): <20%; inhibition (INH) (Acinetobacter baumannii [21]): <20%; inhibition (INH) (Pseudomonas aeruginosa [22]): <20%; inhibition (INH) (Pseudomonas aeruginosa [23]): <20%; inhibition (INH) (Escherichia coli [24]): <20%; fold change (FC) (Pseudomonas aeruginosa [28]): 0; fold change (FC) (Pseudomonas aeruginosa [29]): 0; fold change (FC) (Escherichia coli [30]): 0; MIC (Klebsiella pneumoniae [31]): 16 µg/mL; MIC (Klebsiella pneumoniae [32]): 32 µg/mL; MIC (Enterococcus faecalis [33]): 4 µg/mL
CCCCCCCCCCCCCCCCNC(=N)NCCCCN,> 128,2,2,2,2,2,32,4,> 128,32,2,0.25,≤ 0.125,0.25,2,16,4,>=4,>=4,>=4,Activity (Erythrocyte): Toxic; fold change (FC) (Pseudomonas aeruginosa [28]): >=4; fold change (FC) (Pseudomonas aeruginosa [29]): 0; MIC (Klebsiella pneumoniae [31]): 8 µg/mL; MIC (Klebsiella pneumoniae [32]): > 128 µg/mL; MIC (Enterococcus faecalis [33]): 2 µg/mL
